Measurements reported in ChEMBL document CHEMBL2384996 (J Med Chem, 2013).
Active and inactive are the calls of the source. The calls are words filed in the database; no cut-off is given here.

test system: Oocyte; assay: Selectivity ratio of IC50 for Gloeobacter violaceus ligand-gated ion channel E177A mutant to IC50 for wild-type Gloeobacter violaceus ligand-gated ion channel expressed in Xenopus oocytes; type: cell-based; details: not given

Molecule `O=C(O)/C=C/c1ccc(O)c(O)c1` [CAFFEIC ACID] has a Ratio IC50 of over 10.

test system: Gloeobacter violaceus; assay: Inhibition of Gloeobacter violaceus ligand-gated ion channel R133A mutant at 1 mM; details: not given
Procedure, shortened: (§1)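 Alanine point mutants of GLIC expressed in Xenopus oocytes, voltage clamp. Compound co-applied with pH 5.5 buffer (100 mM NaCl, 3 mM KCl, 1 mM CaCl2, 1 mM MgCl2, 10 mM MES). Concentration-inhibition curves used for IC50; single-point inhibition taken at 100 μM, or at up to 1 mM. Mean ± sd, n ≥ 3 cells.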

For `O=C(O)/C=C/c1ccc(O)c(O)c1` [CAFFEIC ACID], the inhibition was “inactive”.

test system: Oocyte; assay: Inhibition of Gloeobacter violaceus ligand-gated ion channel expressed in Xenopus laevis oocytes assessed as inhibition of MES buffer pH 5.5 -induced currents at 300 uM after 30 secs by voltage clamp technique; type: cell-based; details: not given
Procedure, shortened: (§2)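 GLIC expressed in Xenopus oocytes, two-electrode voltage clamp. Current elicited by pH 5.5 MES buffer (100 mM NaCl, 3 mM KCl, 1 mM CaCl2, 1 mM MgCl2, 10 mM MES) for 30 sec to steady state. Compound then co-applied for 30 sec in the same pH 5.5 buffer, followed by washout with buffer alone. Oocytes held in Barth's medium after injection.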

Point of comparison: `NC(=O)/C=C/c1ccc(O)c(O)c1`, inhibition 51.6%. Against it:
- O=C(O)/C=C/c1ccc(O)cc1 [COUMARIC ACID] — higher, 91.4%

test system: Oocyte; assay: Inhibition of Gloeobacter violaceus ligand-gated ion channel expressed in Xenopus laevis oocytes assessed as inhibition of MES buffer-induced currents at 1 mM at pH 5.5 measured after wash-out by voltage clamp technique; type: cell-based; details: not given

For `O=C(O)/C=C/c1ccc(O)c(O)c1` [CAFFEIC ACID], the inhibition was “inactive”.

test system: not listed separately; assay: Inhibition of Gloeobacter violaceus ligand-gated ion channel E177A mutant; details: not given; procedure, shortened: as §1

In the case of `O=C(O)/C=C/c1ccc(O)c(O)c1` [CAFFEIC ACID], the IC50 is reported as 506 µM.

test system: Gloeobacter violaceus; assay: Inhibition of Gloeobacter violaceus ligand-gated ion channel E177A mutant at 100 uM; details: not given; procedure, shortened: as §1

With `O=C(O)/C=C/c1ccc(O)c(O)c1` [CAFFEIC ACID] the inhibition was 15%.

test system: not listed separately; assay: Inhibition of Gloeobacter violaceus ligand-gated ion channel E181A mutant; details: not given; procedure, shortened: as §1

Work on `O=C(O)/C=C/c1ccc(O)c(O)c1` [CAFFEIC ACID] yielded an IC50 of 24.1 µM.

test system: Gloeobacter violaceus; assay: Inhibition of Gloeobacter violaceus ligand-gated ion channel R105A mutant at 100 uM; details: not given; procedure, shortened: as §1

Molecule `O=C(O)/C=C/c1ccc(O)c(O)c1` [CAFFEIC ACID] has an inhibition of 15%.

test system: not listed separately; assay: Inhibition of Gloeobacter violaceus ligand-gated ion channel R105A mutant; details: not given; procedure, shortened: as §1

With `O=C(O)/C=C/c1ccc(O)c(O)c1` [CAFFEIC ACID] the IC50 was 420 µM.

test system: Oocyte; assay: Inhibition of Gloeobacter violaceus ligand-gated ion channel expressed in Xenopus laevis oocytes assessed as inhibition of buffer at pH 4 -induced currents at 100 uM after 30 secs by voltage clamp technique; type: cell-based; details: 100 uM

With `O=C(O)/C=C/c1ccc(O)c(O)c1` [CAFFEIC ACID] the inhibition was “inactive”.

same assay, conditions: 300 uM, in the assay text read “at 300 uM” for “at 100 uM”

With `CCNC(=O)/C=C/c1ccc(O)c(O)c1` the inhibition was “inactive”.

test system: not listed separately; assay: Inhibition of Gloeobacter violaceus ligand-gated ion channel R77A mutant; details: not given; procedure, shortened: as §1

In the case of `O=C(O)/C=C/c1ccc(O)c(O)c1` [CAFFEIC ACID], the IC50 is reported as 945 µM.

test system: Oocyte; assay: Selectivity ratio of IC50 for Gloeobacter violaceus ligand-gated ion channel R77A mutant to IC50 for wild-type Gloeobacter violaceus ligand-gated ion channel expressed in Xenopus oocytes; type: cell-based; details: not given

For `O=C(O)/C=C/c1ccc(O)c(O)c1` [CAFFEIC ACID], the Ratio IC50 was over 10.

test system: Oocyte; assay: Inhibition of Gloeobacter violaceus ligand-gated ion channel expressed in Xenopus laevis oocytes assessed as inhibition of MES buffer pH 5.5 -induced currents at 100 uM after 30 secs by voltage clamp technique; type: cell-based; details: not given
Procedure, shortened: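 GLIC-expressing oocytes kept in Barth's medium (88 mM NaCl, 1 mM KCl, 2.4 mM NaHCO3, 15 mM HEPES, 0.3 mM NaNO3, 0.7 mM CaCl2). Each cell was first given pH 5.5 buffer (100 mM NaCl, 3 mM KCl, 1 mM CaCl2, 1 mM MgCl2, 10 mM MES) for 30 sec. Compound was then co-applied in the same buffer for 30 sec, followed by washout. Mean ± sd, n ≥ 3 cells.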

Molecule `O=C(O)/C=C/c1ccc2c(c1)OCO2` has an inhibition of 79.7%.

test system: Gloeobacter violaceus; assay: Inhibition of Gloeobacter violaceus ligand-gated ion channel R77A mutant at 100 uM; details: not given; procedure, shortened: as §1

In the case of `O=C(O)/C=C/c1ccc(O)c(O)c1` [CAFFEIC ACID], the inhibition is reported as 15%.

test system: not listed separately; assay: Antagonist activity at Gloeobacter violaceus ligand-gated ion channel expressed in Xenopus oocytes assessed as inhibition of MES buffer pH 5.5 -induced currents after 30 secs by voltage clamp technique; type: cell-based; details: Oocyte; procedure, shortened: as §2

Point of comparison: `O=C(O)c1ccc2ccccc2c1` [BETA-NAPHTOIC ACID], IC50 61.4 µM. Against it:
- NC(=O)/C=C/c1ccc(O)c(O)c1 — 5.7-fold higher, 347 µM
- O=C(O)/C=C/c1ccc2c(c1)OCO2 — 2.1-fold lower, 28.8 µM
- OC/C=C/c1ccc(O)c(O)c1 — within 1.5-fold, 73.9 µM
- O=C(O)COc1ccccc1 — within 1.5-fold, 53.3 µM
- COc1ccc2cc(C(=O)O)c(=O)oc2c1 — 2.7-fold higher, 168 µM
- O=C(O)C(=Cc1ccccc1)C(=O)O — 130-fold higher, 7940 µM
- O=C(O)/C=C/c1cccc(C(F)(F)F)c1 — 2.4-fold lower, 25.3 µM
- O=C(O)C(=C/C=C/c1ccccc1)C(=O)O — within 1.5-fold, 83.5 µM
- CCNC(=O)/C=C/c1ccc(O)c(O)c1 — 4.8-fold higher, 295 µM
- COc1ccc(/C=C/C(=O)O)cc1OC — 3.4-fold higher, 206 µM
- O=C(O)/C=C/c1cccc(Cl)c1 [3-CHLORO-CINNAMIC ACID] — 4.5-fold lower, 13.7 µM
- O=C(O)/C=C/c1ccc(O)c(O)c1 [CAFFEIC ACID] — 3.7-fold lower, 16.7 µM
- O=C(O)/C=C/c1ccccc1 [CINNAMIC ACID] — 1.8-fold lower, 34.6 µM
- O=C(O)/C=C/c1ccc(O)cc1 [COUMARIC ACID] — 6.4-fold lower, 9.59 µM
- O=C(O)c1cc2ccccc2oc1=O [COUMARIN-3-CARBOXYLIC ACID] — 4.6-fold higher, 282 µM
- O=C(O)CCc1ccc(O)c(O)c1 [DIHYDROCAFFEIC ACID] — within 1.5-fold, 86.8 µM
- CCOC(=O)/C=C/c1ccc(O)c(O)c1 [ETHYL CAFFEATE] — 4-fold higher, 246 µM
- COc1ccc(/C=C/C(=O)O)cc1O [ISOFERULIC ACID] — 4.5-fold lower, 13.5 µM
- COC(=O)/C=C/c1ccc(O)c(O)c1 [METHYLCAFFEATE] — 6.3-fold higher, 388 µM

test system: Oocyte; assay: Selectivity ratio of IC50 for Gloeobacter violaceus ligand-gated ion channel R105A mutant to IC50 for wild-type Gloeobacter violaceus ligand-gated ion channel expressed in Xenopus oocytes; type: cell-based; details: not given

With `O=C(O)/C=C/c1ccc(O)c(O)c1` [CAFFEIC ACID] the Ratio IC50 was over 10.

test system: not listed separately; assay: Dissociation constant, pKa of the compound; type: physicochemical; details: not given

Point of comparison: `O=C(O)/C=C/c1ccc(O)c(O)c1` [CAFFEIC ACID], pKa 4.35. Against it:
- O=C(O)COc1ccccc1 — lower, 3.2
- O=C(O)C(=Cc1ccccc1)C(=O)O — lower, 3.5
- O=C(O)/C=C/c1cccc(C(F)(F)F)c1 — higher, 4.6
- O=C(O)C(=C/C=C/c1ccccc1)C(=O)O — lower, 3.45
- COc1ccc(/C=C/C(=O)O)cc1OC — higher, 4.55
- O=C(O)/C=C/c1cccc(Cl)c1 [3-CHLORO-CINNAMIC ACID] — higher, 4.8
- O=C(O)c1ccc2ccccc2c1 [BETA-NAPHTOIC ACID] — within 0.2 log units, 4.45
- O=C(O)c1cc2ccccc2oc1=O [COUMARIN-3-CARBOXYLIC ACID] — lower, 3.6
- O=C(O)CCc1ccc(O)c(O)c1 [DIHYDROCAFFEIC ACID] — within 0.2 log units, 4.3

test system: Gloeobacter violaceus; assay: Inhibition of Gloeobacter violaceus ligand-gated ion channel E181A mutant at 100 uM; details: not given; procedure, shortened: as §1

With `O=C(O)/C=C/c1ccc(O)c(O)c1` [CAFFEIC ACID] the inhibition was 80%.

test system: Oocyte; assay: Inhibition of Gloeobacter violaceus ligand-gated ion channel expressed in Xenopus laevis oocytes assessed as inhibition of MES buffer pH 5.5 -induced currents at 1 mM after 30 secs by voltage clamp technique; type: cell-based; details: not given; procedure, shortened: as §2

Point of comparison: `O=C(O)/C=C/c1ccc(O)c(O)c1` [CAFFEIC ACID], inhibition 93.8%. Against it:
- OC/C=C/c1ccc(O)c(O)c1 — higher, 95.2%
- O=C(O)COc1ccccc1 — higher, 98.5%
- COc1ccc2cc(C(=O)O)c(=O)oc2c1 — higher, 96%
- O=C(O)C(=Cc1ccccc1)C(=O)O — lower, 25%
- O=C(O)/C=C/c1cccc(C(F)(F)F)c1 — higher, 94.6%
- O=C(O)C(=C/C=C/c1ccccc1)C(=O)O — lower, 92.2%
- CCNC(=O)/C=C/c1ccc(O)c(O)c1 — lower, 81.6%
- COc1ccc(/C=C/C(=O)O)cc1OC — lower, 75.6%
- O=C(O)/C=C/c1cccc(Cl)c1 [3-CHLORO-CINNAMIC ACID] — higher, 95%
- O=C(O)c1ccc2ccccc2c1 [BETA-NAPHTOIC ACID] — higher, 96.4%
- O=C(O)/C=C/c1ccccc1 [CINNAMIC ACID] — higher, 97.5%
- O=C(O)c1cc2ccccc2oc1=O [COUMARIN-3-CARBOXYLIC ACID] — lower, 84%
- O=C(O)CCc1ccc(O)c(O)c1 [DIHYDROCAFFEIC ACID] — lower, 90.5%
- CCOC(=O)/C=C/c1ccc(O)c(O)c1 [ETHYL CAFFEATE] — lower, 91.8%
- COc1ccc(/C=C/C(=O)O)cc1O [ISOFERULIC ACID] — higher, 98.5%
- COC(=O)/C=C/c1ccc(O)c(O)c1 [METHYLCAFFEATE] — lower, 78%
